KCNQ1 block: human KCNQ1 channel inhibition. actives 1.3% (n = 310,000). B-score at 10 µM. P51787. CHO-K1 KCNQ1, FluxOR thallium flux fluorescence; active compounds read high;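 active means compounds whose thallium flux B-score, printed positive for inhibition, exceeds three library SD while starting fluorescence stays within three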;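 further: channel opened by potassium depolarization with thallium stimulus after 20 min compound exposure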
KCNK9 inh: inhibitors of human KCNK9 two-pore domain potassium channel. Q9NPC2. HEK293 KCNK9, FluxOR thallium flux fluorescence; active compounds read low. B-score at 10 µM. actives 1.2% (n = 310,000). AID 488922;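 active means ratio B-score over 3 SD below the library mean, with starting fluorescence within 5 SD of its mean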;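 further: negative B-score means less thallium flux so channel inhibition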
KCNQ1 pot: potentiates or activates the human KCNQ1 potassium channel; CHO-K1 KCNQ1, thallium flux FluxOR fluorescence; active compounds read high; P51787; B-score at 10 µM; actives 0.35% (n = 310,000);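 active means fluorescence ratio B-score, a plate-corrected score, at least three library SD, with initial intensity B-score within 5 SD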
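assay system = KCNQ1-transfected CHO-K1 cells | medium = assay buffer with matched DMSO | probe or stimulus = depolarizing K+/Tl+ stimulus, K2SO4 and Tl2SO4 each 12.5 mM in 5x stock | dosing = single dose | incubation = dye 90 min, compound 20 min, room temperature | detection = kinetic FluxOR fluorescence, 10 s baseline plus 110 s post-stimulus | evaluation = ratio B score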
KCNK3 inh: human KCNK3 channel inhibition, primary screen | AID 602410 | O14649 | B-score at 10 µM | CHO-KCNK3 thallium flux, FluxOR fluorescence; active compounds read low | actives 0.84% (n = 340,000);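 active means B-score under library mean minus 4 SD, starting fluorescence ratio at most library mean plus 5 SD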;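 further: more negative B-score means stronger inhibition of thallium flux through KCNK3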
hERG protect: compounds protecting human hERG from proarrhythmic drug block | Q12809 | actives 0.51% (n = 310,000) | activation (rescue from dofetilide block), less the hit threshold, % at 10 µM | CHO-hERG, FluxOR thallium flux, dofetilide IC70 present;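 active means activation above the mean of controls blocked by dofetilide plus 5 SD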;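 further: thallium influx through hERG after potassium depolarization seen as dye fluorescence rise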
Target sequence (Q12809 whole entry, looked up): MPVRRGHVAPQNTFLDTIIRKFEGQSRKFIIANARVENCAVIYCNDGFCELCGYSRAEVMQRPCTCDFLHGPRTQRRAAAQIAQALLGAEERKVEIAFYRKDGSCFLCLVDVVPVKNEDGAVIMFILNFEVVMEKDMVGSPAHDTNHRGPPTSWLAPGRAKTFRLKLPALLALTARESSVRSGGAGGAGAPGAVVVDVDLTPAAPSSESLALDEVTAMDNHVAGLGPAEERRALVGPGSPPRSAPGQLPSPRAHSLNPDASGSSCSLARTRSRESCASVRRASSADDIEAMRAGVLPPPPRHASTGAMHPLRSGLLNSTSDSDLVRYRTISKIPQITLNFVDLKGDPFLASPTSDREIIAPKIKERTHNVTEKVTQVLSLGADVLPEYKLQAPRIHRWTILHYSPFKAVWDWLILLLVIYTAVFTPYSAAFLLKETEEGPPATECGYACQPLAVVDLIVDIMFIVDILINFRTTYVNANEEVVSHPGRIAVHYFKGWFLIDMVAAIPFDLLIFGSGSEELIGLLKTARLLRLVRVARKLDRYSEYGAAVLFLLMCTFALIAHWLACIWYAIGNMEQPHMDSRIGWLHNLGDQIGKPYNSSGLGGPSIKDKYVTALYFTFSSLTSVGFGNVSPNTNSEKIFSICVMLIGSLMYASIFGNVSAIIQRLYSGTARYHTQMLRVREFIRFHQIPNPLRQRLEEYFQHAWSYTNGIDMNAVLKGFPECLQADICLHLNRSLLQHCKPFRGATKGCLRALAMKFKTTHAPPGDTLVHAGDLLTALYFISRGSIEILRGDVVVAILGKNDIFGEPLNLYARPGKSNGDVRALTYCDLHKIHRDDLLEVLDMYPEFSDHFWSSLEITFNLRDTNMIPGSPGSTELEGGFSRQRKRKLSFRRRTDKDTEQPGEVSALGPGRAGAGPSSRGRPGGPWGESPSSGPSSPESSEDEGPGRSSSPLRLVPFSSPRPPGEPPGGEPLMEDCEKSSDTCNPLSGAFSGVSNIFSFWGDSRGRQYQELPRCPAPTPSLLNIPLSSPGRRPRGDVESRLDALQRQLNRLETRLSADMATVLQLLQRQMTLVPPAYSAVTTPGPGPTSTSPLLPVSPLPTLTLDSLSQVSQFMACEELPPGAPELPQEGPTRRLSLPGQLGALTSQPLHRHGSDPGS
KCC2 mod: KCC2 (human) Cl- transport modulation; Q9H2X9; B-score of Tl+ flux slope (higher = more flux/activation; lower = inhibition) at 10 µM; actives 2.2% (n = 190,000); KCC2 cells, thallium flux FluoZin-2 fluorescence; AID 1456;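 active means thallium flux slope and its plate-corrected score both differing from the plate sample mean at a set confidence after two filtering rounds, in either direction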;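 further: slope of fluorescence scaled to starting intensity during 10 to 20 s after thallium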
KCNK3 inh conf: confirmation of human KCNK3 two-pore domain potassium channel inhibitors | ratio percent of control, % at 10 µM | AID 651638 | CHO-KCNK3 thallium flux, FluxOR fluorescence; 0% buffer, 100% carvedilol maximal block | actives 99% (n = 2,400) | shares compounds with KCNK3 inh;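 active means ratio percent of control, averaged over triplicates, above buffer control mean plus 5 SD, cut at about 64% in these data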;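 further: ratio is the fluorescence rise from min to max over baseline after thallium stimulus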
KCNK3 uninduced: activity in cells without induced KCNK3 expression; shares compounds with KCNK3 inh; non-induced KCNK3 parental cells, FluxOR thallium flux; active compounds read low; thallium flux ratio (lower = more inhibition) at 10 µM; actives 40% (n = 2,400); AID 651747;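 active means thallium flux ratio, averaged over three wells, more than 5 SD below the buffer control mean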;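 further: host cells are CHO cells without KCNK3 induction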
Numbers stand for hits; n = inactive; x = no result shown. Only some compounds are listed: those with a hit (about 4.1% of all), similar ones and a draw of the others.

SMILES	KCNQ1 block	KCNK9 inh	KCNQ1 pot	KCNK3 inh	hERG protect	KCC2 mod	KCNK3 inh conf	KCNK3 uninduced
Cc1nc(N2CCCCC2)c2c(C)c(C(=O)Nc3cccc(C(F)(F)F)c3)sc2n1	13	n	n	-10.7	n	n	124.0	0.115
Cc1ccccc1NC(=S)N(CCc1c(C)[nH]c2ccc(F)cc12)Cc1ccncc1	n	n	n	n	n	n	x	x
O=[N+]([O-])c1ccccc1/C=N\N1CCN(Cc2ccccc2Cl)CC1	n	n	n	-8.95	n	x	99.3	n
COc1ccc(O)c(C(=O)c2cnn(-c3ccc(Cl)cc3)c2)c1	n	n	n	-11.6	n	x	91.7	n
CC(=O)c1cccc(NC(=O)c2cc(S(=O)(=O)N3CCOCC3)cs2)c1	n	n	n	n	n	x	x	x
Cc1cc2oc(C(=O)N(Cc3ccccc3)C3CCS(=O)(=O)C3)c(C)c2cc1C (stereo not drawn)	n	n	n	-11	n	x	92	n
N#CCSc1ccccc1NC(=O)CN1C(=O)C(=O)N(Cc2ccccc2)C1=O	x	x	x	n	x	x	x	x
Cc1sc2ncnc(N3CCC(C(=O)Oc4cccc(Cl)c4Cl)CC3)c2c1C	n	-8.09	n	-9.14	n	n	96.3	n
Oc1cnc2ccccc2c1CN1CCOCC1	n	n	n	-8.95	n	n	81.7	n
Cc1noc(C)c1COC(=O)CCN1c2ccccc2Sc2ccccc21	n	n	n	-9.66	n	n	125.7	0.137
COc1cccc(C(=O)CC(=O)C(=O)Nc2cccc([N+](=O)[O-])c2C)c1	n	n	n	n	n	x	x	x
Cc1ccc(NC(=O)c2cccs2)cc1NC(=O)c1ccco1	n	n	n	-8.81	n	x	105.0	n
O=C(NN=Cc1ccc(N2CCOCC2)s1)c1ccc([N+](=O)[O-])cc1	x	x	x	n	x	x	x	x
CCCCn1c(N)c(-c2nc3ccccc3s2)c2c([N+](=O)[O-])nn(CC)c(=O)c21	n	n	n	-10.8	n	x	122.0	0.135
O=C(CSc1ccccc1Cl)N1CCC(c2nc3ccccc3s2)CC1	n	n	n	-9.83	n	n	107.3	n
NC(=O)c1ccc(Oc2ccc(Cl)cc2)c([N+](=O)[O-])c1	n	n	n	n	n	n	x	x
COc1ccccc1OCC(O)Cn1c(=N)n(Cc2ccccc2)c2ccccc21 (stereo not drawn)	n	n	n	n	n	n	x	x
COCCOCCn1c(/C=C/c2ccccc2)nc2ccccc21	n	n	n	-9.23	n	n	93.0	n
CC(c1ccccc1)n1c(Cn2ncc3ccccc3c2=O)n[nH]c1=S (stereo not drawn)	n	n	n	n	n	n	x	x
COc1ccccc1C(=O)COC(=O)Cc1ccccc1F	x	x	x	n	x	x	x	x
Fc1ccccc1/C=C1\CCCC2=C1NC(=S)NC2c1ccccc1F (stereo not drawn)	n	n	n	-9.04	n	n	101.3	n
COc1ccc(OC)c(-c2csc(N(Cc3ccco3)C(=O)c3ccco3)n2)c1	n	-7.28	n	-11.9	n	n	101.7	n
CCCS(=O)(=O)c1c(S(=O)(=O)CCC)c2ccc(C(N)=O)cn2c1C(=O)c1ccc(F)cc1	n	-7.41	n	-11.9	n	n	91.0	n
COc1cc(/C=C(\C#N)c2nc3ccccc3n2C)cc(OC)c1O	7	n	n	-9.37	n	-6.92	117.7	0.149
Cc1ncc(NS(=O)(=O)c2ccc(N)cc2)nc1C	x	x	x	n	x	x	x	x
SMILES	KCNQ1 block	KCNK9 inh	KCNQ1 pot	KCNK3 inh	hERG protect	KCC2 mod	KCNK3 inh conf	KCNK3 uninduced
Cc1cc(C(=O)COC(=O)c2cccc(NS(C)(=O)=O)c2)c(C)n1CC1CCCO1 (stereo not drawn)	x	x	x	n	x	x	x	x
c1ccc(COn2nnc3ccccc32)c(COn2nnc3ccccc32)c1	n	n	n	-9.7	n	n	102	n
COc1cc(NC(=O)CN2C(=O)COc3ccc(S(=O)(=O)N4CCCCC4)cc32)cc(OC)c1	n	n	n	-8.81	n	x	113.0	n
Cc1sc2ncnc(SCc3ccco3)c2c1C	n	n	n	n	n	n	x	x
CCCCN(Cc1nc2ccccc2c(=O)[nH]1)C(=O)CN1C(=O)NC2(CCCCC2)C1=O	x	x	x	n	x	x	x	x
Cc1ccc(S(=O)(=O)N(CC(=O)NCCC2=CCCCC2)Cc2ccccc2F)cc1	n	n	n	-9.4	n	n	116	n
O=C(Nc1ccccc1O)N1c2ccccc2Sc2ccccc21	n	n	n	-10.3	n	x	103.3	n
COc1ccc(OC)c(-c2csc(NC(=O)Cc3cccs3)n2)c1	n	n	n	-8.83	n	n	84.7	n
CCCC1(c2ccsc2)NC(=O)NC1=O (stereo not drawn)	x	x	x	n	x	x	x	x
CCN1C=C(Cc2ccc(F)cc2)C2=C(C1)C(c1ccc(F)cc1)C(C#N)=C(N)O2 (stereo not drawn)	n	n	n	-9.72	n	n	110.3	n
Cc1ccc2[nH]c(=O)c(CN(c3cccc(C)c3C)S(=O)(=O)c3ccccc3)cc2c1	n	n	n	n	n	x	x	x
COc1ccccc1OCCNC(=O)CCNS(=O)(=O)c1ccc(C)cc1	x	x	x	n	x	x	x	x
O=C1/C(=C/c2ccc(Br)cc2)Oc2cc(O)ccc21	6	n	n	-11.8	n	x	119.3	0.133
O=C(O)/C(=C\c1ccc(Cl)c([N+](=O)[O-])c1)c1ccc(S(=O)(=O)N2CCCC2)s1	x	x	x	n	x	x	x	x
CCCCC(=O)Nc1cccc(-c2cn3ccccc3n2)c1	n	n	n	-8.72	n	x	120.7	0.131
CCN(CC)C(=O)Oc1ccc(Cl)c2cccnc12	n	n	n	n	n	n	x	x
O=C(CN1CCN(Cc2cccc(C(F)(F)F)c2)CC1)NCC(=O)Nc1ccc(F)c(F)c1F	x	x	x	n	x	x	x	x
CC(=O)N(C1=C(Cl)C(=O)c2ccccc2C1=O)C1CCCCC1	n	-6.9	n	-11.5	n	n	140.3	0.087
Cn1c(=O)c2[nH]c(NN=Cc3cccc(Br)c3)nc2n(C)c1=O	x	x	x	n	x	x	x	x
Nc1ccccc1C(=O)NNC1=C(C(=O)C(F)(F)F)CCC1	n	n	n	n	n	n	x	x
Cc1cccc(/C=C/c2nc3ccccc3c(=O)[nH]2)c1	n	n	n	-9.42	n	x	87.3	n
COc1ccc(NCc2ccccc2[N+](=O)[O-])cc1OC	n	n	n	n	n	n	x	x
Cc1sc2ncnc(N3CCC(C(=O)Nc4nc(-c5cccs5)cs4)CC3)c2c1C	n	n	n	-8.93	n	x	94.3	n

From PubChem BioAssay
